The species named for assay [1] is Bos taurus. Put plainly: Inhibition of bovine brain tubulin polymerization at 5 uM measured for every 1 min for 20 mins by spectrophotometer analysis. In a few lines:
(§1)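 Bovine brain tubulin (>97% pure), 0.4 mg per assay, exposed to test compound at 5 or 10 μM in 5% DMSO vehicle, with a DMSO-only control and colchicine 5 μM as positive control. Polymerization followed by absorbance at 340 nm at 37 °C, read every minute for 20 min. Percent inhibition of polymerization taken at 20 min.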

Assay [2] relates to PC-3. Put plainly: Antiproliferative activity against human PC3 cells after 48 hrs by SRB assay. In kind it is functional, cell-based. Conditions: PC-3, 48 h.
Assay [3] is described as follows: Antiproliferative activity against human paclitaxel-resistant PC3-TxR cells after 48 hrs by SRB assay. Type of assay: functional, cell-based.
Assay [4] is described as follows: Antiproliferative activity against human WM164 cells after 48 hrs by SRB assay. In kind it is functional, cell-based. The following applies: WM164, 48 h. In general terms: In SRB staining, fixed cells bind dye roughly in proportion to their protein.
The test system of assay [5] is PC-3. Put plainly: Resistance index, ratio of IC50 for human paclitaxel-resistant PC3-TxR cells to IC50 for human PC3 cells.
Another assay concerns LNCaP. Put plainly: Antiproliferative activity against human LNCAP cells after 48 hrs by SRB assay. In kind it is functional, cell-based.
For another assay, the system named is A-375. Put plainly: Antiproliferative activity against human A375 cells after 48 hrs by SRB assay. The following applies: A-375, 48 h. Type of assay: functional, cell-based. In short, it runs like this:
(§2)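 Run as part of a panel of two human metastatic melanoma lines (A375, WM164) and three human prostate cancer lines (LNCaP, PC-3, Du 145), following previously described methods. Colchicine served as the positive control.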

In another assay the test system is DU-145. Put plainly: Antiproliferative activity against human DU145 cells after 48 hrs by SRB assay. Type of assay: functional, cell-based. Conditions: DU-145, 48 h. In short, it runs like this: as §2
For assay [6], the species on record is Bos taurus. Put plainly: Inhibition of bovine brain tubulin polymerization measured for every 1 min for 20 mins by spectrophotometer analysis. In short, it runs like this:
as §1

Assay [7] is filed under the species Bos taurus. Put plainly: Inhibition of bovine brain tubulin polymerization at 10 uM measured for every 1 min for 20 mins by spectrophotometer analysis. In short, it runs like this: as §1
For the next assay, the species on record is Homo sapiens. The following applies: 10 to 1000 nM.

The source made the active and inactive calls. No cut-off for these calls is given here.

For the molecule `COc1cc(C(=O)c2cn(C)c(-c3cn(C)c4ccccc34)n2)cc(OC)c1OC`, the inhibition (as a rule, the relative decrease from the control value, in per cent) is 65% in the assay listed under Bos taurus [1], “Dose-dependent effect” in the assay listed under Bos taurus [6] and 80% in the assay filed under Bos taurus [7]. Moreover, the IC50 (as a rule, the concentration that inhibits the measured activity by half) with PC-3 [2] stood at 20.8 nM; in assay [3], 22.4 nM; in [4], 24.2 nM; in the assay on LNCaP, 35.9 nM; in the assay with A-375 it was 18.8 nM; in the assay with DU-145, 76.5 nM. Besides, in the assay with PC-3 [5], the “Ratio IC50” value is given as 1.1.
As to `COc1cc2c(c(OC)c1OC)-c1ccc(OC)c(=O)cc1[C@@H](NC(C)=O)CC2` [COLCHICINE], the IC50 in the assay on PC-3 [2] came out at 11.5 nM; in assay [4] it was 29 nM; with LNCaP, 16.3 nM; in the assay on A-375, 20.6 nM; in the assay with DU-145, 11.2 nM.
Turning to `COc1cc(C(=O)c2c[nH]c(-c3coc4ccccc34)n2)cc(OC)c1OC`, the inhibition in the assay filed under Bos taurus [1] is 30%; in the assay filed under Bos taurus [6], “Dose-dependent effect”; in the assay filed under Bos taurus [7], 60%. Also, the IC50 in the assay on PC-3 [2] was 33.3 nM; in assay [3], 42.8 nM; in [4], 73.6 nM; in the assay on LNCaP, 14.1 nM; in the assay on A-375, 53.4 nM; in the assay on DU-145, 45 nM. In addition, the “Ratio IC50” value in the assay on PC-3 [5] was determined as 1.
For the molecule `COc1cc(C(=O)c2c[nH]c(-c3cn(S(=O)(=O)c4ccccc4)c4ccccc34)n2)cc(OC)c1OC`, the inhibition in the assay listed under Bos taurus [1] was 67%; in the assay filed under Bos taurus [6], “Dose-dependent effect”; in the assay listed under Bos taurus [7], 85%. The IC50 with PC-3 [2] was determined as 33.3 nM; in assay [3], 27.6 nM; in [4], 166 nM; in the assay with LNCaP, 107 nM; in the assay on A-375, 414 nM; in the assay on DU-145 it was 189 nM. In addition, the “Ratio IC50” value with PC-3 [5] was found to be 0.9.
In the case of `COc1cc(C(=O)c2c[nH]c(-c3csc4ccccc34)n2)cc(OC)c1OC`, in the assay listed under Bos taurus [1], the inhibition result is “inactive”. Also, the IC50 with PC-3 [2] was determined as 20.8 nM; in assay [3], 98.6 nM; in [4], 45.7 nM; in the assay on LNCaP it was 29.1 nM; in the assay with A-375, 41 nM; in the assay on DU-145 it was 51.2 nM. The “Ratio IC50” value in the assay with PC-3 [5] worked out at 0.9. For the same molecule, the inhibition result in the assay filed under Bos taurus [6] is “Dose-dependent effect”; in the assay filed under Bos taurus [7] it was 30%.
As to `CC(=O)O[C@H]1C(=O)[C@@]2(C)[C@H]([C@H](OC(=O)c3ccccc3)[C@]3(O)C[C@H](OC(=O)[C@H](O)[C@@H](NC(=O)c4ccccc4)c4ccccc4)C(C)=C1C3(C)C)[C@]1(OC(C)=O)CO[C@@H]1C[C@@H]2O` [PACLITAXEL], the concentration for half-maximal inhibition (IC50) stood at 0.4 nM in the assay on PC-3 [2] and 188 nM in assay [3].
For the molecule `COc1cc(C(=O)c2cnc(-c3c[nH]c4ccccc34)[nH]2)cc(OC)c1OC` [SABIZABULIN], the inhibition was 70% in the assay filed under Bos taurus [1] and “Dose-dependent effect” in the assay listed under Bos taurus [6]. Also, the IC50 in the assay with PC-3 [2] came out at 3.7 nM; in assay [3] it was 3.7 nM; in assay [4], 5.3 nM; in the assay on LNCaP, 2.8 nM; with A-375, 3.2 nM; with DU-145 it was 3.9 nM. The inhibition entry in the assay listed under Homo sapiens was “inactive”. Besides, the “Ratio IC50” value in the assay on PC-3 [5] came out at 1. Besides, the inhibition result in the assay filed under Bos taurus [7] is “Active”.

The record behind these values is ChEMBL document CHEMBL2163309, “Discovery of novel 2-aryl-4-benzoyl-imidazole (ABI-III) analogues targeting tubulin polymerization as antiproliferative agents” (J Med Chem, 2012).
